Experimental data gathered from unrelated publications.
Lines come from different studies, so protocols differ.
Target: Megakaryocyte-associated tyrosine-protein kinase (MATK, Homo sapiens, UniProt P42679)
One construct used (P42679 1-507): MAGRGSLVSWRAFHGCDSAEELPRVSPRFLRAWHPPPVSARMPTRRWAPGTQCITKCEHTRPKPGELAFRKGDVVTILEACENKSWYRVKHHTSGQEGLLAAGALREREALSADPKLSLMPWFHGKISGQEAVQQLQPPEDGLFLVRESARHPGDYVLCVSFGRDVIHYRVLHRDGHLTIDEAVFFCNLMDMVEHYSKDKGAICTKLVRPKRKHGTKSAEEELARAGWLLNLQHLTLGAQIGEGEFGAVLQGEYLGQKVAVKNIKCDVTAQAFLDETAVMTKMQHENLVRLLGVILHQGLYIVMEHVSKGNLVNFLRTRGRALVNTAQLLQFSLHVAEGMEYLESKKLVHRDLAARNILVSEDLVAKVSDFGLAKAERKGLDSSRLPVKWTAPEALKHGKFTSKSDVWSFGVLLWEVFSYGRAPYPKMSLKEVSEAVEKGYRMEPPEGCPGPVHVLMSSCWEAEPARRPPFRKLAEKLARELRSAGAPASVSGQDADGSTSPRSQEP

O=C(NCCCN1CCOCC1)c1ccc(Nc2ncc(Cl)c(-c3ccc(Cl)s3)n2)cc1 has a remaining binding of 48% (binding; competition with immobilised ligand; 1 µM).
CO[C@@H](C)c1c(Nc2ccc([C@@H](N(C)C(=O)C3CCS(=O)(=O)CC3)C(F)(F)F)cc2)cnc2cc(Cl)nn12 has a remaining binding of 98% (cell-free assay; competition with immobilised ligand; 1 µM).
For O=C(NCCCN1CCOCC1)c1ccc(Nc2nccc(-c3cc4ccccc4s3)n2)cc1, the remaining binding was 55% (binding; competition with immobilised ligand; 1 µM).
For CN(C)c1nccc(-c2cnn3ncccc23)n1, the remaining binding was 100% (binding; 1 µM).
CS(=O)(=O)N1CCCC(NC(=O)[C@H](CCC2CCCCC2)NC(=O)c2ccc(CNc3ncnc4c3nnn4-c3ccccc3)cc2)C1 (some centres unmarked) gave a remaining binding of 100% (cell-free assay; competition with immobilised ligand; 0.1 µM).
CN(C)c1nccc(-c2cnc3ncccn23)n1 has a remaining binding of 50% (binding; 1 µM).
The remaining binding of NS(=O)(=O)c1cc(NC(=O)C2(c3ccccc3Cl)CC2)ccc1Oc1cccc(Cl)c1 is reported as 100% (cell-free assay; competition with immobilised ligand; 1 µM).
CC1CCCN1c1nccc(-c2cnn3ncccc23)n1 (centres unmarked) has a remaining binding of 100% (binding; 1 µM).
For O=C(NCC1CCOCC1)c1n[nH]cc1NC(=O)c1c(F)cccc1F, the remaining binding was 79% (binding; competition with immobilised ligand; 1 µM).
The remaining binding of O=C(c1ccc(Nc2ncc(Cl)c(-c3cc4ccccc4s3)n2)cc1)N1CCC(N2CCCC2)CC1 is reported as 47% (binding; competition with immobilised ligand; 1 µM).
The remaining binding of CNCc1ccccc1-c1csc([C@@H](C)Nc2nc(C)nc3cc(OC)c(OC)cc23)c1 is reported as 57% (cell-free assay; competition with immobilised ligand; 1 µM).
C=CC(=O)N1CCC(C(=O)NCC(=O)N2CCN(c3nc(-c4cnc(N)nc4C(F)F)nc(N4CCOCC4)n3)CC2)CC1 has a remaining binding of 78% (binding; competition with immobilised ligand; 1 µM).
The remaining binding of CNC(=O)[C@@H]1CC[C@@H](n2c(-c3ccc4cnccc4c3)nc3ccc(C(=O)NCc4cccc(C(N)=O)c4)cc32)C1 is reported as 100% (binding; competition with immobilised ligand; 1 µM).
The remaining binding of O=C1CCc2cc(Nc3cc(OC4CCOCC4)c([N+](=O)[O-])cc3Cl)ccc2N1 is reported as 100% (cell-free assay; competition with immobilised ligand; 1 µM).
CN(CCCC(F)(F)F)c1nccc(-c2cnn3ncccc23)n1 has a remaining binding of 72% (binding; 1 µM).
C[C@@H](c1ccc(-n2cnc3c(N)ncnc32)cc1)N1CCc2nn(C)c(Cc3ccccc3)c2C1=O gave a remaining binding of 69% (binding; competition with immobilised ligand; 0.1 µM).
The remaining binding of CN(c1nccc(-c2cnn3ncccc23)n1)C1CC1 is reported as 100% (binding; 1 µM).
For COc1cnc(Nc2cccc(S(N)(=O)=O)c2)nc1N1CCN(c2ccccc2)C(=O)C1, the remaining binding was 79% (binding; competition with immobilised ligand; 1 µM).
For N[C@@H]1CCN(c2nccc(-c3cnn4ncccc34)n2)C1, the remaining binding was 100% (binding; 1 µM).
O=C(N[C@H]1CCCCC/C=C\C2C[C@@]2(C(=O)O)NC(=O)[C@@H]2C[C@@H](Oc3ccncc3)CN2C1=O)OC1CCCC1 (some centres unmarked) has a remaining binding of 41% (binding; competition with immobilised ligand; 1 µM).
